Results reported in ChEMBL document CHEMBL1208778, “Synthesis and anti-cancer activity of chalcone linked imidazolones” (2010).
Activity calls are given as the source filed them. The calls are words filed in the database; no cut-off is given here.

Legend:
[1] = Growth inhibition of human RPMI8266 cells; format: functional
Method in brief: (§1)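 Five-dose testing was run within the NCI (Bethesda) in vitro Anticancer Screen Program on a panel of 53 human tumour cell lines from nine cancer types. Growth inhibition is reported as GI50.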

K562 = assay: Growth inhibition of human K562 cells; format: functional; method in brief: as §1
A549 = assay: Growth inhibition of human A549 cells; format: functional; method in brief: as §1
EKVX = assay: Growth inhibition of human EKVX cells; format: functional; method in brief: as §1
HOP-62 = assay: Growth inhibition of human HOP62 cells; format: functional; method in brief: as §1
HOP-92 = assay: Growth inhibition of human HOP92 cells; format: functional; method in brief: as §1
NCI-H226 = assay: Growth inhibition of human NCI-H226 cells; format: functional; method in brief: as §1
NCI-H23 = assay: Growth inhibition of human NCI-H23 cells; format: functional; method in brief: as §1
NCI-H322M = assay: Growth inhibition of human NCI-H322M cells; format: functional; method in brief: as §1
NCI-H460 = assay: Growth inhibition of human NCI-H460 cells; format: functional; method in brief: as §1
NCI-H522 = assay: Growth inhibition of human NCI-H522 cells; format: functional; method in brief: as §1
COLO 205 = assay: Growth inhibition of human COLO205 cells; format: functional; method in brief: as §1
HCC 2998 = assay: Growth inhibition of human HCC2998 cells; format: functional; method in brief: as §1
HCT-116 = assay: Growth inhibition of human HCT116 cells; format: functional; method in brief: as §1
HCT-15 = assay: Growth inhibition of human HCT15 cells; format: functional; method in brief: as §1
HT-29 = assay: Growth inhibition of human HT-29 cells; format: functional; method in brief: as §1
KM12 = assay: Growth inhibition of human KM12 cells; format: functional; method in brief: as §1
SW-620 = assay: Growth inhibition of human SW620 cells; format: functional
Method in brief: (§2)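 Compounds that passed a preliminary screen were tested at five doses in the NCI (Bethesda) in vitro Anticancer Screen Program against a 53-line human tumour panel spanning leukemia, lung, colon, CNS, melanoma, ovarian, renal, prostate and breast. Growth inhibition is reported as GI50.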

SF-268 = assay: Growth inhibition of human SF268 cells; format: functional; method in brief: as §1
SF-295 = assay: Growth inhibition of human SF295 cells; format: functional; method in brief: as §1
SF-539 = assay: Growth inhibition of human SF539 cells; format: functional; method in brief: as §1
SNB-19 = assay: Growth inhibition of human SNB19 cells; format: functional; method in brief: as §2
SNB-75 = assay: Growth inhibition of human SNB75 cells; format: functional; method in brief: as §2
U-251 = assay: Growth inhibition of human U251 cells; format: functional; method in brief: as §2
A498 = assay: Growth inhibition of human A498 cells; format: functional; method in brief: as §1
786-0 = assay: Growth inhibition of human 786-0 cells; format: functional; method in brief: as §1
ACHN = assay: Growth inhibition of human ACHN cells; format: functional; method in brief: as §1
CAKI-1 = assay: Growth inhibition of human Caki1 cells; format: functional; method in brief: as §1
RXF 393 = assay: Growth inhibition of human RXF393 cells; format: functional; method in brief: as §1
SN12C = assay: Growth inhibition of human SN12C cells; format: functional; method in brief: as §2
TK-10 = assay: Growth inhibition of human TK10 cells; format: functional; method in brief: as §2
UO-31 = assay: Growth inhibition of human UO31 cells; format: functional; method in brief: as §2
PC-3 = assay: Growth inhibition of human PC3 cells; format: functional; method in brief: as §1
OVCAR-3 = assay: Growth inhibition of human OVCAR-3 cells; format: functional; method in brief: as §1
OVCAR-4 = assay: Growth inhibition of human OVCAR4 cells; format: functional; method in brief: as §1
OVCAR-5 = assay: Growth inhibition of human OVCAR5 cells; format: functional; method in brief: as §1
OVCAR-8 = assay: Growth inhibition of human OVCAR8 cells; format: functional; method in brief: as §1
NCI/ADR-RES = assay: Growth inhibition of human NCI/ADR-RES cells; format: functional; method in brief: as §1
SK-OV-3 = assay: Growth inhibition of human SKOV3 cells; format: functional; method in brief: as §2
MCF7 [2] = assay: Growth inhibition of human MCF7 cells; format: functional; method in brief: as §1
MDA-MB-231 = assay: Growth inhibition of human MDA-MB-231 cells; format: functional; method in brief: as §1
[3] = Growth inhibition of human Hs 578T cells; format: functional; method in brief: as §1
BT-549 = assay: Growth inhibition of human BT549 cells; format: functional; method in brief: as §1
T47D = assay: Growth inhibition of human T47D cells; format: functional; method in brief: as §2
LOX IMVI = assay: Growth inhibition of human LOXIMVI cells; format: functional; method in brief: as §1
Malme-3M = assay: Growth inhibition of human MALME-3M cells; format: functional; method in brief: as §1
M14 = assay: Growth inhibition of human M14 cells; format: functional; method in brief: as §1
MDA-MB-435 = assay: Growth inhibition of human MDA-MB-435 cells; format: functional; method in brief: as §1
SK-MEL-2 = assay: Growth inhibition of human SK-MEL-2 cells; format: functional; method in brief: as §1
SK-MEL-28 = assay: Growth inhibition of human SK-MEL-28 cells; format: functional; method in brief: as §1
SK-MEL-5 = assay: Growth inhibition of human SK-MEL-5 cells; format: functional; method in brief: as §1
UACC-257 = assay: Growth inhibition of human UACC257 cells; format: functional; method in brief: as §2
UACC-62 = assay: Growth inhibition of human UACC62 cells; format: functional; method in brief: as §2
MCF7 [4] = assay: Cell cycle arrest in human MCF7 cells assessed as accumulation at G0 phase at 10 uM after 24 hrs by FACS analysis; format: functional
Method in brief: (§3)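 MCF-7 breast carcinoma cells were exposed to 10 µM test compound for 24 h, with DMSO as the vehicle control. Cell-cycle distribution was read by FACS as the percentage of cells in G0, G1, S and G2/M.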

MCF7 [5] = assay: Cell cycle arrest in human MCF7 cells assessed as accumulation at G1 phase at 10 uM after 24 hrs by FACS analysis; format: functional; method in brief: as §3
MCF7 [6] = assay: Cell cycle arrest in human MCF7 cells assessed as accumulation at S phase at 10 uM after 24 hrs by FACS analysis; format: functional; method in brief: as §3
MCF7 [7] = assay: Cell cycle arrest in human MCF7 cells assessed as accumulation at G2/M phase at 10 uM after 24 hrs by FACS analysis; format: functional; method in brief: as §3
MCF7 [8] = assay: Cell cycle arrest in human MCF7 cells assessed as accumulation at G0 phase at 30 uM after 24 hrs by FACS analysis; format: functional
Method in brief: (§4)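 MCF-7 cells were treated at 30 µM for 24 h alongside a DMSO control. Fractions in G0, G1, S and G2/M phases were measured by FACS, and values are means of three experiments.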

MCF7 [9] = assay: Cell cycle arrest in human MCF7 cells assessed as accumulation at G1 phase at 30 uM after 24 hrs by FACS analysis; format: functional; method in brief: as §4
MCF7 [10] = assay: Cell cycle arrest in human MCF7 cells assessed as accumulation at S phase at 30 uM after 24 hrs by FACS analysis; format: functional; method in brief: as §4
MCF7 [11] = assay: Cell cycle arrest in human MCF7 cells assessed as accumulation at G2/M phase at 30 uM after 24 hrs by FACS analysis; format: functional; method in brief: as §4
MCF7 [12] = assay: Induction of apoptosis in human MCF7 cells assessed as decrease in procaspase 7 level at 30 uM after 24 hrs by Western blot analysis; format: functional, cell-based
Method in brief: (§5)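 MCF-7 breast carcinoma cells were exposed to 30 µM compound for 24 h, with CA-4 as positive control. Cell lysates were then immunoblotted with antibodies to procaspase-7 and cleavage-specific PARP, using β-actin as loading control.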

MCF7 [13] = assay: Induction of apoptosis in human MCF7 cells assessed as […] in PARP cleavage at 30 uM after 24 hrs by Western blot analysis; format: functional, cell-based; method in brief: as §5

GI50 (K562): 2040 nM | GI50 (A549): 3850 nM | GI50 (NCI-H226): 2600 nM | GI50 (NCI-H23): 2020 nM | GI50 (NCI-H322M): 3390 nM | GI50 (NCI-H460): 1950 nM | GI50 (NCI-H522): 2360 nM | GI50 (COLO 205): 2210 nM | GI50 (HCC 2998): 1510 nM | GI50 (HCT-116): 1400 nM | GI50 (HCT-15): 2730 nM | GI50 (HT-29): 3770 nM | GI50 (SW-620): 2290 nM | GI50 (U-251): 2110 nM | GI50 (786-0): 1350 nM | GI50 (ACHN): 2500 nM | GI50 (PC-3): 2520 nM | GI50 (OVCAR-3): 2290 nM | GI50 (OVCAR-4): 5190 nM | GI50 (OVCAR-5): 2040 nM | GI50 (OVCAR-8): 4110 nM | GI50 (SK-OV-3): 3760 nM | GI50 (MCF7 [2]): 1550 nM | GI50 (MDA-MB-231): 3360 nM | GI50 (BT-549): 2780 nM | GI50 (T47D): 2700 nM | GI50 (MDA-MB-435): 2140 nM | GI50 (SK-MEL-2): 3650 nM | GI50 (SK-MEL-28): 1850 nM | GI50 (SK-MEL-5): 1590 nM
SMILES: COc1cc(/C=C/C(=O)c2cccc(-n3cc(-c4ccccc4)[nH]c3=O)c2)ccc1O
GI50 [1]: 1670 nM | GI50 (EKVX): 3900 nM | GI50 (HOP-62): 1480 nM | GI50 (HOP-92): 2270 nM | GI50 (KM12): 1610 nM | GI50 (SF-268): 2070 nM | GI50 (SF-295): 3040 nM | GI50 (SF-539): 1910 nM | GI50 (SNB-19): 2960 nM | GI50 (SNB-75): 3900 nM | GI50 (A498): 1680 nM | GI50 (CAKI-1): 2190 nM | GI50 (RXF 393): 2270 nM | GI50 (SN12C): 3310 nM | GI50 (TK-10): 5290 nM | GI50 (UO-31): 2180 nM | GI50 (NCI/ADR-RES): 2920 nM | GI50 [3]: 4160 nM | GI50 (LOX IMVI): 1880 nM | GI50 (Malme-3M): 2670 nM | GI50 (M14): 2610 nM | GI50 (UACC-257): 6810 nM | GI50 (UACC-62): 2010 nM | Activity (MCF7 [4]): 11.17% | Activity (MCF7 [5]): 25.85% | Activity (MCF7 [6]): 14.13% | Activity (MCF7 [7]): 48.85% | Activity (MCF7 [8]): 40.05% | Activity (MCF7 [9]): 49.91% | Activity (MCF7 [10]): 2.41% | Activity (MCF7 [11]): 7.63% | Activity (MCF7 [12]): Active | Activity (MCF7 [13]): Active
